# Reference: ChEMBL document CHEMBL3576784, “Azolylthioacetamide: A Highly Promising Scaffold for the Development of Metallo-β-lactamase Inhibitors” (ACS Med Chem Lett, 2015)
# B1: Beta-lactamase (Aeromonas veronii), O31272 (protein)
# chain: MMKGWIKCGLAGAVVLMASFWGGSVRAAGMSLTQQVSGPVYVVEDNYYVQENSMVYFGAKGVTVVGATWTPDTARELHKLIKRVSRKPVLEVINTNYHTDRAGGNAYWKSIGAKVISTRQTRDLMKSDWAEIVAFTRKGLPEYPDLPLVLPNVVHEGDFTLQEGKLRAFYLGPAHSPDGIFVYFPDQQVLYGNCILKEKLGNLSFADVKAYPQTLERLKAMKLPIKTVVGGHDSPLHGPELIDHYEALIKAASQS
# Substrate: C[C@@H](O)[C@H]1C(=O)N2C(C(=O)O)=C(SCCNC=N)C[C@H]12
# Assay: Activity of Aeromonas veronii metallo-beta-lactamase ImiS
# Method in brief: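 Purified enzyme; initial rates of imipenem hydrolysis followed by UV spectrophotometry (262 or 300 nm) in 50 mM Tris pH 7.0, 25 °C. Substrate 24–140 μM, inhibitor 0–10 μM. Rates in triplicate and averaged. Inhibition mode from Lineweaver–Burk plots. Ki from fits of initial velocity vs substrate concentration at each inhibitor level.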
protein,measurement,value
B1,Km,99 µM
same,kcat,255 s⁻¹
